E-sel inducer = induces E-selectin expression in human endothelial cells | AID 686992 | P16581 | actives 0.37% (n = 260,000) | activation, % at 7.58 µM | HUVEC E-selectin immunofluorescence imaging; normalized: neutral wells 0, TNF-alpha wells 100;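 active = mean E-selectin-positive cell signal at least 10% of the positive control, reached in at least 60% of replicates, without over 20% cell loss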
Target sequence (P16581 whole entry, looked up): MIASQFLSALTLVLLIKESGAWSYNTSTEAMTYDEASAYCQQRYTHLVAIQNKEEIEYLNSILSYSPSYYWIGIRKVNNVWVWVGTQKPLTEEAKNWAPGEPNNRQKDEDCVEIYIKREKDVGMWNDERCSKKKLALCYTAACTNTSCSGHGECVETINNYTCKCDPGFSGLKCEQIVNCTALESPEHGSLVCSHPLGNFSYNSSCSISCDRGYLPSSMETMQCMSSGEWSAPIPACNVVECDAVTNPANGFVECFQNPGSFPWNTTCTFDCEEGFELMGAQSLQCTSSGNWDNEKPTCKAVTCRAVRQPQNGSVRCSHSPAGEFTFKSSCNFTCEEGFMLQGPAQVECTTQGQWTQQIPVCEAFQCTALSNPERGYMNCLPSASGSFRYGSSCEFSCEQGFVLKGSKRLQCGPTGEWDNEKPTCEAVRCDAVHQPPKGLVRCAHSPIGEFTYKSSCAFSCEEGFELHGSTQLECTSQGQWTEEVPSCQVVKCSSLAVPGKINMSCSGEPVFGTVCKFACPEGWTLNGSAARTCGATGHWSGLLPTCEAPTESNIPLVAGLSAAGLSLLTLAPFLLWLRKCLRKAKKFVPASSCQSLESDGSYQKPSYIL
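System: HUVEC, human umbilical vein endothelial cells; quantity: 3,000 cells/well; buffer or medium: EGM-2 medium, gelatin-coated wells; dosing: single-point compound dose; detection: immunofluorescence imaging; evaluation: % PE-positive cells; benchmarks: TNF-alpha, DMSO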
* marks the source's active call; other numbers are inactive results. Many of the other results were omitted from the sample, so hits are more common in it than they were.

SMILES	E-sel inducer
C[C@H]1CN([C@@H](C)CO)C(=O)c2cc(NS(=O)(=O)c3cccs3)ccc2O[C@@H]1CN(C)S(C)(=O)=O	-2
O=C(COC(=O)c1ccccc1[N+](=O)[O-])NNC(=O)c1cccs1	0
Nc1cc(N)nc(SCc2ccccc2Cl)n1	0
COc1cccc(CNC(=O)c2cc3c(c(-c4cccc(-c5ccc(C#N)cc5)c4)n2)[C@H](CCO)N([S@@](=O)C(C)(C)C)C3)c1	60*
Cc1noc(C)c1S(=O)(=O)Nc1ccc2c(c1)C(=O)N([C@@H](C)CO)C[C@H](C)[C@H](CN(C)Cc1ccc3c(c1)OCO3)O2	401*
C[C@H](CO)N1C[C@H](C)[C@@H](CN(C)Cc2ccc(F)cc2)Oc2ncc(-c3ccncc3)cc2C1=O	0
Cc1noc(C)c1S(=O)(=O)Nc1ccc2c(c1)C(=O)N([C@@H](C)CO)C[C@@H](C)[C@H](CN(C)Cc1ccncc1)O2	-6
Cc1ccc(NCc2nnc(SCC(=O)NNC(=O)Cc3ccccc3)n2C)cc1	0
CC(C)NC(=O)N(C)C[C@@H]1Oc2c(NC(=O)CCCCCC(=O)Nc3ccccc3N)cccc2C(=O)N([C@@H](C)CO)C[C@H]1C	-14
C[C@@H]1CN([C@@H](C)CO)C(=O)Cc2cc(NC(=O)CCCCCC(=O)Nc3ccccc3N)ccc2O[C@@H]1CN(C)C(=O)Nc1ccc2c(c1)OCO2	181*
CCCNC(=O)N1[C@H](CN(C)C(C)=O)[C@H](c2ccc(C3=CCCC3)cc2)[C@@H]1CO	0
C[C@H](CO)N1C[C@H](C)[C@H](CN(C)C(=O)Nc2cccc3ccccc23)OCCCC[C@H](C)Oc2ccc(NS(=O)(=O)c3cccs3)cc2C1=O	0
O=C(Nc1ccccc1F)N[C@H]1CC[C@H](CCNS(=O)(=O)c2ccc(F)cc2)O[C@H]1CO	0
C[C@H]1CN([C@@H](C)CO)C(=O)Cc2cc(NS(=O)(=O)c3ccccc3)ccc2O[C@@H]1CN(C)C(=O)Nc1ccc2c(c1)OCO2	1
CC(C)NC(=O)N1[C@@H](CO)[C@@H]2c3ccccc3N(C(=O)Nc3ccc(F)cc3)C[C@@H]21	0
CC(C)NC(=O)Nc1ccc2c(c1)CC(=O)N([C@H](C)CO)C[C@@H](C)[C@H](CN(C)Cc1ccc(C(=O)O)cc1)O2	-2
O=C(NCCCN1CCCCC1)c1ccc(CS(=O)c2ccc(Cl)cc2)o1 (configuration not stated)	0
C[C@@H]1CN([C@H](C)CO)C(=O)c2cc(NC(=O)Cc3cn(C)c4ccccc34)ccc2O[C@H]1CN(C)Cc1ccc2c(c1)OCO2	1
COc1ccc(-c2nc(NC(=O)Cn3c(=O)oc4ccccc43)sc2C)cc1	39*
CC(C)NC(=O)Nc1ccc2c(c1)C(=O)N([C@H](C)CO)C[C@H](C)[C@H](CN(C)Cc1ccc(C(F)(F)F)cc1)O2	-20
C[C@@H]1CN([C@@H](C)CO)C(=O)c2cccc(NC(=O)Nc3ccc(F)cc3)c2O[C@H]1CN(C)Cc1ccncc1	-14
CC(C)Cc1nc2ccccc2[nH]1	0
NC(=O)C1CCN(c2nc(-c3ccccc3-c3ccccc3)cs2)CC1	139*
Cc1cccc(-c2cc(N3CCCN(C)CC3)n3nccc3n2)c1	69*
O=C(Nc1ccc([N+](=O)[O-])cc1)N1CCCCC1	0
SMILES	E-sel inducer
CCn1c(SCC(=O)N(C)Cc2ccc(OC)c(F)c2)nc2cc(S(N)(=O)=O)ccc21	42*
CCCNC(=O)NC[C@H]1[C@@H](c2ccc(C3=CCCCC3)cc2)[C@@H](CO)N1C(C)=O	0
O=C(Nc1ccc(F)cc1)N1CCCCN2[C@H](CO)[C@H](c3ccc(C#CC4CC4)cc3)[C@@H]2C1	0
O=C1Nc2ccccc2C1(O)Cc1ccccn1 (configuration not stated)	0
CC(C)NC(=O)N(C)C[C@H]1Oc2ccc(NC(=O)Nc3ccc(F)cc3)cc2CC(=O)N([C@@H](C)CO)C[C@H]1C	0
C[C@H]1CN([C@@H](C)CO)C(=O)c2cc(C3=CCCCC3)cnc2O[C@@H]1CN(C)Cc1ccc(C(=O)O)cc1	1
C[C@H]1CN([C@@H](C)CO)S(=O)(=O)c2ccc(C#CC3CC3)cc2O[C@@H]1CN(C)Cc1cccnc1	0
Cc1ccc(S(=O)(=O)Nc2ccc3c(c2)C(=O)N([C@H](C)CO)C[C@H](C)[C@@H](CN(C)S(=O)(=O)c2ccc(Cl)cc2)O3)cc1	0
O=C(NCC[C@@H]1CC[C@@H](NC(=O)C2CC2)[C@H](CO)O1)c1cc(Cl)cc(Cl)c1	1
Cc1noc(C)c1NC(=O)Nc1ccc2c(c1)CC(=O)N([C@@H](C)CO)C[C@H](C)[C@@H](CN(C)Cc1ccc(Oc3ccccc3)cc1)O2	-14
O=C(COc1cc2oc(=O)c3c(c2cc1Cl)CCC3)NCCN1CCOCC1	4
COc1ccc(NC(=O)N(C)C[C@H]2Oc3ccc(NC(=O)CCCCCC(=O)Nc4ccccc4N)cc3CC(=O)N([C@@H](C)CO)C[C@H]2C)cc1	32*
COc1ccc(-c2nnc3n2CCCCC3)cc1OC	35*
CNC[C@H]1Oc2ccc(NC(=O)Nc3ccc(F)cc3)cc2C(=O)N([C@H](C)CO)C[C@@H]1C	0
NC(=O)CSc1nnc(SCc2ccc(F)cc2)s1	27*
Cc1ccc(NC(=O)Nc2ccc3c(c2)C(=O)N(C)[C@H]2CC[C@H](CC(=O)O)O[C@@H]2CO3)cc1	0
C[C@@H]1CCCCO[C@@H](CN(C)S(C)(=O)=O)[C@@H](C)CN([C@@H](C)CO)C(=O)c2cc(NS(=O)(=O)c3ccc(F)cc3)ccc2O1	0
COc1ccc(NC(=O)N(C)C[C@@H]2Oc3ccc(N(C)C)cc3CC(=O)N([C@@H](C)CO)C[C@H]2C)cc1	-8
O=C(Cc1ccccc1)N1CC[C@H]2[C@H](CO)Nc3ccc(-c4ccccc4)cc3[C@H]21	1
CO[C@H]1CN(C)C(=O)c2ccc(NC(C)=O)cc2OC[C@H](C)N(S(=O)(=O)c2cn(C)cn2)C[C@H]1C	2
COc1ccc(-c2nc(NC(=O)CSCCO)sc2C)cc1	0
C[C@@H]1CN([C@@H](C)CO)C(=O)c2cc(NC(=O)CCCCCC(=O)Nc3ccccc3N)ccc2O[C@H]1CN(C)C(=O)Nc1ccccc1	0
O=C1CN(Cc2ccccc2)C[C@H]2[C@@H](c3ccc(Br)cc3)[C@@H](CO)N12	0
C[C@H](CO)N1C[C@H](C)[C@@H](CN(C)C(=O)Nc2ccc3c(c2)OCO3)Oc2ccc(NC(=O)CCCCCC(=O)Nc3ccccc3N)cc2CC1=O	-14
Cc1ccc(N2C(=O)C3CCCN3C2=S)c(C)c1 (configuration not stated)	0
SMILES	E-sel inducer
CCCNC(=O)N1C[C@@H](O)COC[C@H]2O[C@@H](CC(=O)N[C@@H]3CCN(Cc4ccccc4)C3)CC[C@@H]21	0
O=C(COC(=O)c1ccccc1NCCO)NCCc1ccccc1	-1
COc1ccc(C(=O)Nc2ccc3[nH]ccc3c2)cc1	34*
Cn1c2ccccc2c2cc(/C=N/NC(=O)c3cc(O)cc(O)c3)ccc21	74*
COC1=C/C(=C/c2c(N)n3cc(C)sc3nc2=O)C=CC1=O	-1
CC(C)C#Cc1cnc2c(c1)C(=O)N([C@H](C)CO)C[C@@H](C)[C@H](CN(C)C(=O)c1cccnc1)O2	0
CCOC(=O)c1cnc2cc(F)c(F)cc2c1N1CCOCC1	0
O=C(CSc1nncs1)NCc1ccc(F)cc1	0
Cc1ccc(S(=O)(=O)N(C)C[C@@H]2Oc3ccc(NC(=O)Nc4ccc(C(F)(F)F)cc4)cc3C(=O)N([C@H](C)CO)C[C@H]2C)cc1	2
